# According to ChEMBL document CHEMBL3525925, “In vitro studies on the oxidative metabolism of 20(s)-ginsenoside Rh2 in human, monkey, dog, rat, and mouse liver microsomes, and human liver s9” (Drug Metab Dispos, 2012):
# Columns and labels:
# [1] = system: Liver microsome; assay: Retention time in human liver microsomes treated with 10 uM 20(S)-ginsenoside Rh2 by MS2 spectra; format: ADME
# Method in brief: (§1)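 Samples: incubation mixed with equal volume methanol, centrifuged at 14,000g for 5 min, dried under nitrogen at 40°C, reconstituted. Separated on Eclipse XDB-C18 (4.6 × 150 mm, 5 μm) at 0.5 ml/min. Gradient: 0.1% formic acid in methanol against 0.1% formic acid in 5 mM ammonium acetate, 70% to 100% organic over 17 min. Ion-trap MSn detection.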
# [2] = system: Liver; assay: Retention time in human liver S9 fraction treated with 10 uM 20(S)-ginsenoside Rh2 by MS2 spectra; format: ADME, subcellular; method in brief: as §1
# [3] = system: Liver; assay: Drug level in human liver S9 fraction treated with 10 uM 20(S)-ginsenoside Rh2 for 60 mins by MS2 spectra; format: ADME, subcellular; settings: s9, 1 h
# Method in brief: (§2)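 Rh2 at 10 μM final (from methanol stock; 0.1% v/v methanol final) in 100 mM potassium phosphate pH 7.4 with 2 mM NADPH, open-to-air tubes at 37°C. 3 min preincubation, then started with liver microsomes or S9 at 1 mg/ml protein. Incubated 60 min, stopped with equal volume ice-cold acetonitrile. Controls lacked NADPH; duplicates. Metabolites detected by LC/ion-trap MSn.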
# [4] = Drug level in cynomolgus monkey liver microsomes treated with 10 uM 20(S)-ginsenoside Rh2 for 60 mins by MS2 spectra; format: ADME, Macaca fascicularis; settings: 1 h; method in brief: as §2
# [5] = system: Liver; assay: Drug level in CD-1 mouse liver microsomes treated with 10 uM 20(S)-ginsenoside Rh2 for 60 mins by MS2 spectra; format: ADME; settings: 1 h; method in brief: as §2
# [6] = biological target: Cytochrome P450 3A5 (Homo sapiens, UniProt P20815); assay: Drug level in human recombinant CYP3A5 treated with 10 uM 20(S)-ginsenoside Rh2 for 60 mins by MS2 spectra; format: ADME; settings: recombinant enzyme, 1 h
# Chain of Cytochrome P450 3A5 (P20815 whole entry): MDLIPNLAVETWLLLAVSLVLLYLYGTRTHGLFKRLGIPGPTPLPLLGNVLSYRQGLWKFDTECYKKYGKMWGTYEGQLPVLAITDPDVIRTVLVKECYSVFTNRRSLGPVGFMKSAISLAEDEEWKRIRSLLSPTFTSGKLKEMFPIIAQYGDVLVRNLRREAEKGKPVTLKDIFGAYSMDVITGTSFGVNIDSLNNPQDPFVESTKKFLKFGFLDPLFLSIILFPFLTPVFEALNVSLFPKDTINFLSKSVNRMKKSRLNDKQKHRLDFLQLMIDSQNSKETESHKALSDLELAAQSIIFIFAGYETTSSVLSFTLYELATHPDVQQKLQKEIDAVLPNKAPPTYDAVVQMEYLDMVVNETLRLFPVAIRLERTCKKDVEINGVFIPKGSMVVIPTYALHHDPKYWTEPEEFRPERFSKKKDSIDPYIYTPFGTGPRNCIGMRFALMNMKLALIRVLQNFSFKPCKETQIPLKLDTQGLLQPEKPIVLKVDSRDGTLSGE
# Method in brief: (§3)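 Recombinant human P450 (50 nM) with 10 μM Rh2 under the microsomal conditions: 100 mM potassium phosphate pH 7.4, 2 mM NADPH, 37°C for 60 min. Stopped with equal volume ice-cold acetonitrile. Run in duplicate; products analysed by LC/ion-trap MSn.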
# [7] = biological target: Cytochrome P450 3A4 (Homo sapiens, UniProt P08684); assay: Drug level in human recombinant CYP3A4 treated with 10 uM 20(S)-ginsenoside Rh2 for 60 mins by MS2 spectra; format: ADME; settings: recombinant enzyme, 1 h; method in brief: as §3
# Chain of Cytochrome P450 3A4 (P08684 whole entry): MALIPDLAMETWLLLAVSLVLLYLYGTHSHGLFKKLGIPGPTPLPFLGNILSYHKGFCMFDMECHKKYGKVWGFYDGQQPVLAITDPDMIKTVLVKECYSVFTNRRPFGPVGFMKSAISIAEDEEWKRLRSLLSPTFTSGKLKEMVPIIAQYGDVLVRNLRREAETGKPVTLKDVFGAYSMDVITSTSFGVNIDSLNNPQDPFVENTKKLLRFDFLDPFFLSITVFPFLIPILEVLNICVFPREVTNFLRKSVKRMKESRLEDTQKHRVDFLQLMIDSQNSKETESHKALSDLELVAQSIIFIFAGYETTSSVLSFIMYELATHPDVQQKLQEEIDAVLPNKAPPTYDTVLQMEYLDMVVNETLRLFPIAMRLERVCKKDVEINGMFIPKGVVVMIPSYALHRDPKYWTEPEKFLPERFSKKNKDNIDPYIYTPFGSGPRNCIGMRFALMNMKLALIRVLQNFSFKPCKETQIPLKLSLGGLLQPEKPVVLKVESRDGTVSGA
# [8] = system: Liver microsome; assay: Drug level in beagle dog liver microsomes treated with 10 uM 20(S)-ginsenoside Rh2 for 60 mins by MS2 spectra; format: ADME, Canis lupus familiaris; settings: 1 h; method in brief: as §2
# [9] = system: Liver microsome; assay: Drug level in human liver microsomes treated with 10 uM 20(S)-ginsenoside Rh2 for 60 mins by MS2 spectra; format: ADME; settings: 1 h; method in brief: as §2
# [10] = system: Liver microsome; assay: Drug level in Sprague-Dawley rat liver microsomes treated with 10 uM 20(S)-ginsenoside Rh2 for 60 mins by MS2 spectra; format: ADME; settings: 1 h; method in brief: as §2
# [11] = system: Liver cytosol; assay: Drug metabolism in human liver cytosol assessed as 26-carboxy,20(S)-Ginsenoside Rh2 formation at 10 uM by LC/MS analysis in presence of 100 uM raloxifene aldehyde oxidase inhibitor; format: ADME; settings: in the assay text read “100 nM raloxifene” for “100 uM raloxifene”
# Method in brief: (§4)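 Pooled human liver cytosol (1 mg/ml) with 2 mM NAD+ and inhibitor in 100 mM potassium phosphate pH 7.4; inhibitors given from DMSO, 0.1% v/v final. After 15 min preincubation at 37°C, started with 10 μM M1-1 or 26-aldehyde-Rh2. Run 60 min, stopped with ice-cold acetonitrile. Duplicates, uninhibited controls; M2-3 acid measured by LC/MSn.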
# [12] = system: Liver cytosol; assay: Drug metabolism in human liver cytosol assessed as 26-carboxy,20(S)-Ginsenoside Rh2 formation at 10 uM by LC/MS analysis in presence of 50 uM 4-methylpyrazole alcohol dehydrogenase inhibitor; format: ADME; method in brief: as §4
# [13] = system: Liver cytosol; assay: Drug metabolism in human liver cytosol assessed as 26-carboxy,20(S)-Ginsenoside Rh2 formation at 10 uM by LC/MS analysis in presence of 50 uM disulfiram aldehyde dehydrogenase inhibitor; format: ADME; method in brief: as §4
Compound,Retention_time [1] [min],Retention_time [2] [min],Drug metabolism [3],Drug metabolism [4],Drug metabolism [5],Drug metabolism [6],Drug metabolism [7],Drug metabolism [8],Drug metabolism [9],Drug metabolism [10],Drug metabolism [11],Drug metabolism [12],Drug metabolism [13]
C/C(=C\CC[C@](C)(O)[C@H]1CC[C@]2(C)[C@@H]1[C@H](O)C[C@@H]1[C@@]3(C)CC[C@H](O[C@@H]4O[C@H](CO)[C@@H](O)[C@H](O)[C@H]4O)C(C)(C)[C@@H]3CC[C@]12C)C(=O)O,14,14,metabolite_detected,metabolite_detected,metabolite_not_detected,metabolite_not_detected,metabolite_detected,metabolite_not_detected,metabolite_detected,metabolite_detected,,,
C/C(C=O)=C\CC[C@](C)(O)[C@H]1CC[C@]2(C)[C@@H]1[C@H](O)C[C@@H]1[C@@]3(C)CC[C@H](O[C@@H]4O[C@H](CO)[C@@H](O)[C@H](O)[C@H]4O)C(C)(C)[C@@H]3CC[C@]12C,,,,,,,,,,,metabolite_not_detected,metabolite_not_detected,metabolite_not_detected
CC(C)(O)[C@@H]1CC[C@@](C)([C@H]2CC[C@]3(C)[C@@H]2[C@H](O)C[C@@H]2[C@@]4(C)CC[C@H](O[C@@H]5O[C@H](CO)[C@@H](O)[C@H](O)[C@H]5O)C(C)(C)[C@@H]4CC[C@]23C)O1,18.9,18.9,metabolite_detected,metabolite_detected,metabolite_detected,metabolite_detected,metabolite_detected,metabolite_detected,metabolite_detected,metabolite_detected,,,
CC1(C)[C@@H](O[C@@H]2O[C@H](CO)[C@@H](O)[C@H](O)[C@H]2O)CC[C@]2(C)[C@H]3C[C@@H](O)[C@@H]4[C@@H]([C@@](C)(O)CCC=C(CO)CO)CC[C@@]4(C)[C@]3(C)CC[C@@H]12,12.2,12.2,metabolite_detected,metabolite_detected,metabolite_detected,metabolite_not_detected,metabolite_detected,metabolite_detected,metabolite_detected,metabolite_detected,,,
C/C(=C/CC[C@](C)(O)[C@H]1CC[C@]2(C)[C@@H]1[C@H](O)C[C@@H]1[C@@]3(C)CC[C@H](O[C@@H]4O[C@H](CO)[C@@H](O)[C@H](O)[C@H]4O)C(C)(C)[C@@H]3CC[C@]12C)C(=O)O,13.2,13.2,metabolite_detected,metabolite_detected,metabolite_detected,metabolite_not_detected,metabolite_detected,metabolite_not_detected,metabolite_detected,metabolite_detected,,,
CC(C)(O)[C@H]1CC[C@@](C)([C@H]2CC[C@]3(C)[C@@H]2[C@H](O)C[C@@H]2[C@@]4(C)CC[C@H](O[C@@H]5O[C@H](CO)[C@@H](O)[C@H](O)[C@H]5O)C(C)(C)[C@@H]4CC[C@]23C)O1,20.2,20.2,metabolite_detected,metabolite_detected,metabolite_detected,metabolite_not_detected,metabolite_detected,metabolite_detected,metabolite_detected,metabolite_detected,,,

# Further lines, results first:
Retention_time [1] [min],Retention_time [2] [min],Drug metabolism [3],Drug metabolism [4],Drug metabolism [5],Drug metabolism [6],Drug metabolism [7],Drug metabolism [8],Drug metabolism [9],Drug metabolism [10],Drug metabolism [11],Drug metabolism [12],Drug metabolism [13],Compound
15.6,15.6,metabolite_detected,metabolite_detected,metabolite_detected,metabolite_not_detected,metabolite_detected,metabolite_not_detected,metabolite_detected,metabolite_detected,,,,CC1(C)[C@@H](O[C@@H]2O[C@H](CO)[C@@H](O)[C@H](O)[C@H]2O)CC[C@]2(C)[C@H]3C[C@@H](O)[C@@H]4[C@@H]([C@@](C)(O)CC[C@@H]5O[C@@]5(C)CO)CC[C@@]4(C)[C@]3(C)CC[C@@H]12
16.7,16.7,metabolite_detected,metabolite_detected,metabolite_detected,metabolite_not_detected,metabolite_detected,metabolite_not_detected,metabolite_detected,metabolite_detected,,,,CC(O)(CO)[C@H]1CC[C@@](C)([C@H]2CC[C@]3(C)[C@@H]2[C@H](O)C[C@@H]2[C@@]4(C)CC[C@H](O[C@@H]5O[C@H](CO)[C@@H](O)[C@H](O)[C@H]5O)C(C)(C)[C@@H]4CC[C@]23C)O1 (stereo partly drawn)
20,20,metabolite_detected,metabolite_detected,metabolite_detected,metabolite_not_detected,metabolite_detected,metabolite_detected,metabolite_detected,metabolite_detected,,,,CC1(C)O[C@H]1CC[C@](C)(O)[C@H]1CC[C@]2(C)[C@@H]1[C@H](O)C[C@@H]1[C@@]3(C)CC[C@H](O[C@@H]4O[C@H](CO)[C@@H](O)[C@H](O)[C@H]4O)C(C)(C)[C@@H]3CC[C@]12C
18.3,18.3,metabolite_detected,metabolite_detected,metabolite_detected,metabolite_detected,metabolite_detected,metabolite_detected,metabolite_detected,metabolite_detected,,,,C/C(=C/CC[C@](C)(O)[C@H]1CC[C@]2(C)[C@@H]1[C@H](O)C[C@@H]1[C@@]3(C)CC[C@H](O[C@@H]4O[C@H](CO)[C@@H](O)[C@H](O)[C@H]4O)C(C)(C)[C@@H]3CC[C@]12C)CO
16.2,16.2,metabolite_detected,metabolite_detected,metabolite_detected,metabolite_not_detected,metabolite_detected,metabolite_not_detected,metabolite_detected,metabolite_detected,,,,CC(O)(CO)[C@@H]1CC[C@@](C)([C@H]2CC[C@]3(C)[C@@H]2[C@H](O)C[C@@H]2[C@@]4(C)CC[C@H](O[C@@H]5O[C@H](CO)[C@@H](O)[C@H](O)[C@H]5O)C(C)(C)[C@@H]4CC[C@]23C)O1 (stereo partly drawn)
